Key:
[1] = system: NCI-H522; assay: Growth inhibition of human NCI-H522 cells assessed as cell growth at 10 uM after 48 hrs by sulforhodamine B assay; assay type: functional; settings: NCI-H522, 48 h, read-out: Activity
[2] = system: A498; assay: Growth inhibition of human A498 cells after 48 hrs by sulforhodamine B assay; assay type: functional; settings: A498, 48 h; for CC50: read-out: LC50 (the source's name)
Procedure, shortened: (§1)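 NCI 60-cell-line panel grown in RPMI-type medium with 5% fetal calf serum and 2 mM L-glutamine. Cells preincubated 24 h, then exposed continuously for 48 h to compound in DMSO at 10^-4 to 10^-8 M (five 10-fold levels). Growth read by SRB protein stain. GI50 is the concentration giving a 50% reduction in net protein increase relative to control cells.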

[3] = system: SW-620; assay: Growth inhibition of human SW620 cells assessed as cell growth at 10 uM after 48 hrs by sulforhodamine B assay; assay type: functional; settings: SW-620, 48 h, read-out: Activity
Procedure, shortened: (§2)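 Single-dose NCI screen. Tumor lines were cultured in medium with 5% fetal calf serum and 2 mM L-glutamine, preincubated 24 h, then given compound in DMSO. After 48 h continuous exposure, cell growth was estimated by sulforhodamine B protein assay.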

[4] = system: SK-MEL-28; assay: Growth inhibition of human SK-MEL-28 cells assessed as cell growth at 10 uM after 48 hrs by sulforhodamine B assay; assay type: functional; settings: SK-MEL-28, 48 h, read-out: Activity
[5] = system: CCRF-CEM; assay: Growth inhibition of human CCRF-CEM cells assessed as cell growth at 10 uM after 48 hrs by sulforhodamine B assay; assay type: functional; settings: read-out: Activity
[6] = system: SF-539; assay: Growth inhibition of human SF539 cells after 48 hrs by sulforhodamine B assay; assay type: functional; settings: SF-539, 48 h; for CC50: read-out: LC50 (the source's name)
Procedure, shortened: (§3)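 NCI 60-cell-line panel. Cells were grown in medium with 5% fetal calf serum and 2 mM L-glutamine, then preincubated 24 h in plates. Compounds were added from DMSO at five 10-fold concentrations from 100 to 0.01 µM and left on cells continuously for 48 h. Cell growth was read by sulforhodamine B protein stain. GI50 is the concentration that halves net protein increase relative to control cells.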

[7] = system: T47D; assay: Growth inhibition of human T47D cells assessed as cell growth at 10 uM after 48 hrs by sulforhodamine B assay; assay type: functional; settings: read-out: Activity; procedure, shortened: as §2
[8] = system: K562; assay: Growth inhibition of human K562 cells after 48 hrs by sulforhodamine B assay; assay type: functional; settings: K562, 48 h; for CC50: read-out: LC50 (the source's name); procedure, shortened: as §1
[9] = system: SNB-75; assay: Growth inhibition of human SNB75 cells assessed as cell growth at 10 uM after 48 hrs by sulforhodamine B assay; assay type: functional; settings: SNB-75, 48 h, read-out: Activity
[10] = system: SK-MEL-2; assay: Growth inhibition of human SK-MEL-2 cells after 48 hrs by sulforhodamine B assay; assay type: functional; settings: SK-MEL-2, 48 h; procedure, shortened: as §3
[11] = system: HL-60(TB); assay: Growth inhibition of human HL-60(TB) cells assessed as cell growth at 10 uM after 48 hrs by sulforhodamine B assay; assay type: functional; settings: HL-60, 48 h, read-out: Activity
[12] = system: A549; assay: Growth inhibition of human A549/ATCC cells after 48 hrs by sulforhodamine B assay; assay type: functional; settings: A549, 48 h; for CC50: read-out: LC50 (the source's name); procedure, shortened: as §1
[13] = Growth inhibition of human Hs 578T cells assessed as cell growth at 10 uM after 48 hrs by sulforhodamine B assay; assay type: functional; settings: read-out: Activity
[14] = system: SF-268; assay: Growth inhibition of human SF268 cells assessed as cell growth at 10 uM after 48 hrs by sulforhodamine B assay; assay type: functional; settings: SF-268, 48 h, read-out: Activity
[15] = system: MDA-MB-468; assay: Growth inhibition of human MDA-MB-468 cells after 48 hrs by sulforhodamine B assay; assay type: functional; settings: MDA-MB-468, 48 h; procedure, shortened: as §3
[16] = system: SK-MEL-2; assay: Growth inhibition of human SK-MEL-2 cells assessed as cell growth at 10 uM after 48 hrs by sulforhodamine B assay; assay type: functional; settings: SK-MEL-2, 48 h, read-out: Activity
[17] = system: UACC-62; assay: Growth inhibition of human UACC62 cells assessed as cell growth at 10 uM after 48 hrs by sulforhodamine B assay; assay type: functional; settings: UACC-62, 48 h, read-out: Activity; procedure, shortened: as §2
[18] = Growth inhibition of human NCI-ADR-RES cells assessed as cell growth at 10 uM after 48 hrs by sulforhodamine B assay; assay type: functional; settings: read-out: Activity
[19] = system: OVCAR-5; assay: Growth inhibition of human OVCAR5 cells assessed as cell growth at 10 uM after 48 hrs by sulforhodamine B assay; assay type: functional; settings: OVCAR-5, 48 h, read-out: Activity
[20] = system: M14; assay: Growth inhibition of human M14 cells after 48 hrs by sulforhodamine B assay; assay type: functional; settings: M14, 48 h; for CC50: read-out: LC50 (the source's name); procedure, shortened: as §1
[21] = system: U-251; assay: Growth inhibition of human U251 cells after 48 hrs by sulforhodamine B assay; assay type: functional; settings: U-251, 48 h; for CC50: read-out: LC50 (the source's name)
Procedure, shortened: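 NCI 60-line panel. Cells were grown in medium with 5% fetal calf serum and 2 mM L-glutamine and preincubated 24 h in plates. Compound in DMSO was added at 10^-4 to 10^-8 M (five 10-fold levels), with continuous exposure for 48 h. Growth was read by SRB protein staining. GI50 is the concentration giving 50% reduction in net protein increase versus control cells.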

[22] = system: HOP-92; assay: Growth inhibition of human HOP92 cells after 48 hrs by sulforhodamine B assay; assay type: functional; settings: HOP-92, 48 h; for CC50: read-out: LC50 (the source's name); procedure, shortened: as §1
[23] = system: MDA-MB-468; assay: Growth inhibition of human MDA-MB-468 cells assessed as cell growth at 10 uM after 48 hrs by sulforhodamine B assay; assay type: functional; settings: MDA-MB-468, 48 h, read-out: Activity
[24] = system: RPMI-8226; assay: Growth inhibition of human RPMI8226 cells after 48 hrs by sulforhodamine B assay; assay type: functional; settings: RPMI-8226, 48 h; for CC50: read-out: LC50 (the source's name); procedure, shortened: as §3
[25] = system: MCF7; assay: Growth inhibition of human MCF7 cells after 48 hrs by sulforhodamine B assay; assay type: functional; settings: MCF7, 48 h; procedure, shortened: as §1
[26] = system: MDA-MB-435; assay: Growth inhibition of human MDA-MB-435 cells assessed as cell growth at 10 uM after 48 hrs by sulforhodamine B assay; assay type: functional; settings: MDA-MB-435, 48 h, read-out: Activity
[27] = system: OVCAR-8; assay: Growth inhibition of human OVCAR8 cells assessed as cell growth at 10 uM after 48 hrs by sulforhodamine B assay; assay type: functional; settings: OVCAR-8, 48 h, read-out: Activity
[28] = Growth inhibition of human HCC2998 cells assessed as cell growth at 10 uM after 48 hrs by sulforhodamine B assay; assay type: functional; settings: HCC 2998, 48 h, read-out: Activity
[29] = system: CCRF-CEM; assay: Growth inhibition of human CCRF-CEM cells after 48 hrs by sulforhodamine B assay; assay type: functional, cell-based; procedure, shortened: as §1
[30] = system: 786-0; assay: Growth inhibition of human 786-0 cells assessed as cell growth at 10 uM after 48 hrs by sulforhodamine B assay; assay type: functional; settings: 786-0, 48 h, read-out: Activity

Compound: Cc1cc(O)ccc1C1=NN(c2ccc(S(C)(=O)=O)cc2)C(=O)CC1
- growth at 10 µM [1]: 2.39%
- GI50 [2]: 2.78 µM
- TGI [2]: 45.4 µM
- CC50 [2]: > 100 µM
- growth at 10 µM [3]: 46.6%
- growth at 10 µM [4]: 81.2%
- growth at 10 µM [5]: 69.7%
- GI50 [6]: 13.2 µM
- TGI [6]: > 100 µM
- CC50 [6]: > 100 µM
- growth at 10 µM [7]: 84.8%
- GI50 [8]: 3.74 µM
- TGI [8]: > 100 µM
- CC50 [8]: > 100 µM
- growth at 10 µM [9]: 75.2%
- GI50 [10]: 3.48 µM
- LC50 [10]: > 100 µM
- TGI [10]: 32.8 µM
- growth at 10 µM [11]: 52.6%
- GI50 [12]: 6.2 µM
- TGI [12]: > 100 µM
- CC50 [12]: > 100 µM
- growth at 10 µM [13]: 87%
- growth at 10 µM [14]: 80.3%
- GI50 [15]: 11 µM
- LC50 (concentration killing 50% of cells) [15]: > 100 µM
- TGI [15]: 44.3 µM
- growth at 10 µM [16]: 68.7%
- growth at 10 µM [17]: 52.9%
- growth at 10 µM [18]: 40.6%
- growth at 10 µM [19]: 98%
- GI50 [20]: 3.85 µM
- TGI [20]: > 100 µM
- CC50 [20]: > 100 µM
- GI50 [21]: 4.3 µM
- TGI [21]: > 100 µM
- CC50 [21]: > 100 µM
- GI50 [22]: 6.49 µM
- TGI [22]: > 100 µM
- CC50 [22]: > 100 µM
- growth at 10 µM [23]: 103%
- GI50 [24]: 25.6 µM
- TGI [24]: > 100 µM
- CC50 [24]: > 100 µM
- GI50 [25]: 20.7 µM
- LC50 (concentration killing 50% of cells) [25]: > 100 µM
- TGI [25]: > 100 µM
- growth at 10 µM [26]: -8.25%
- growth at 10 µM [27]: 92.3%
- growth at 10 µM [28]: 78.6%
- GI50 [29]: 9.09 µM
- TGI [29]: > 100 µM
- CC50 ([29]; read-out: LC50 (the source's name)): > 100 µM
- growth at 10 µM [30]: 84.1%

Compound: Cc1ccc(C2=NN(c3ccc(S(C)(=O)=O)cc3)C(=O)CC2)cc1
- growth at 10 µM [1]: 12.8%
- GI50 [2]: 0.14 µM
- TGI [2]: 1.6 µM
- CC50 [2]: > 100 µM
- growth at 10 µM [3]: 8.58%
- growth at 10 µM [4]: 51.4%
- growth at 10 µM [5]: 14.9%
- GI50 [6]: 1.02 µM
- TGI [6]: 17.4 µM
- CC50 [6]: > 100 µM
- growth at 10 µM [7]: 32.7%
- GI50 [8]: 0.37 µM
- TGI [8]: > 100 µM
- CC50 [8]: > 100 µM
- growth at 10 µM [9]: 8.1%
- GI50 [10]: 0.43 µM
- LC50 [10]: > 100 µM
- TGI [10]: > 100 µM
- growth at 10 µM [11]: -12%
- GI50 [12]: 0.52 µM
- TGI [12]: > 100 µM
- CC50 [12]: > 100 µM
- growth at 10 µM [13]: -1.17%
- growth at 10 µM [14]: 55.2%
- GI50 [15]: 1.23 µM
- LC50 (concentration killing 50% of cells) [15]: > 100 µM
- TGI [15]: 4.86 µM
- growth at 10 µM [16]: 6.35%
- growth at 10 µM [17]: 42.9%
- growth at 10 µM [18]: 6.72%
- growth at 10 µM [19]: 53.1%
- GI50 [20]: 0.38 µM
- TGI [20]: > 100 µM
- CC50 [20]: > 100 µM
- GI50 [21]: 0.45 µM
- TGI [21]: > 100 µM
- CC50 [21]: > 100 µM
- GI50 [22]: 0.42 µM
- TGI [22]: 8.3 µM
- CC50 [22]: > 100 µM
- growth at 10 µM [23]: 23.9%
- GI50 [24]: 2.78 µM
- TGI [24]: > 100 µM
- CC50 [24]: > 100 µM
- GI50 [25]: 1.38 µM
- LC50 (concentration killing 50% of cells) [25]: > 100 µM
- TGI [25]: > 100 µM
- growth at 10 µM [26]: -61.2%
- growth at 10 µM [27]: 31.8%
- growth at 10 µM [28]: 47.2%
- GI50 [29]: 1.16 µM
- IC50 [29]: > 100 µM
- TGI [29]: > 100 µM
- growth at 10 µM [30]: 38.3%

— ChEMBL document CHEMBL2417474, “Synthesis, antiproliferative and anti-inflammatory activities of some novel 6-aryl-2-(p-(methanesulfonyl)phenyl)-4,5-dihydropyridazi-3(2H)-ones” (Eur J Med Chem, 2013)
